Tests used:
[1] = biological target: Mu-type opioid receptor (Rattus norvegicus) (UniProt P33535); assay: Agonist activity at opioid receptor in mu rat brain membrane by [35S]GTPgammaS binding assay relative to baseline in presence of opioid-selective antagonist naloxone; type: functional, cell membranes
[2] = biological target: Mu-type opioid receptor (Rattus norvegicus) (UniProt P33535); assay: Agonist activity at mu opioid receptor in rat brain membrane by [35S]GTPgammaS binding assay relative to baseline; type: functional, cell membranes
[3] = Half life in rat brain homogenate by RP-HPLC; type: ADME, tissue-based
How it was run: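 Peptide (1 mM stock in 50 mM Tris-HCl pH 7.4, 1:10 into homogenate) incubated at 37 °C with crude rat brain homogenate (5.0 mg/mL protein). Aliquots quenched with HCl, centrifuged, supernatant run on RP-HPLC. k from linear regression of ln(A/A0) vs time over at least 5 time points; t1/2 = ln2/k, pseudo-first-order. At least three experiments.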

Mu-type opioid receptor [4] = biological target: T1, Mu-type opioid receptor (Rattus norvegicus, UniProt P33535); assay: Displacement of [3H]DAMGO from mu opioid receptor in rat brain membrane homogenate by liquid scintillation counting; type: cell membranes
[5] = biological target: Delta-type opioid receptor (Rattus norvegicus, UniProt P33533); assay: Displacement of [3H][Ile5,6]deltorphin2 from delta opioid receptor in rat brain membrane homogenate by liquid scintillation counting; type: cell membranes
Rattus norvegicus = species on record: Rattus norvegicus; assay: Selectivity ratio of Ki for delta opioid receptor in rat brain to mu opioid receptor in rat brain; type: tissue-based
Mu-type opioid receptor [6] = biological target: T1, Mu-type opioid receptor; assay: Agonist activity at mu opioid receptor in rat brain membrane by [35S]GTPgammaS binding assay; type: functional, cell membranes

Delta-type opioid receptor, sequence (P33533 whole entry): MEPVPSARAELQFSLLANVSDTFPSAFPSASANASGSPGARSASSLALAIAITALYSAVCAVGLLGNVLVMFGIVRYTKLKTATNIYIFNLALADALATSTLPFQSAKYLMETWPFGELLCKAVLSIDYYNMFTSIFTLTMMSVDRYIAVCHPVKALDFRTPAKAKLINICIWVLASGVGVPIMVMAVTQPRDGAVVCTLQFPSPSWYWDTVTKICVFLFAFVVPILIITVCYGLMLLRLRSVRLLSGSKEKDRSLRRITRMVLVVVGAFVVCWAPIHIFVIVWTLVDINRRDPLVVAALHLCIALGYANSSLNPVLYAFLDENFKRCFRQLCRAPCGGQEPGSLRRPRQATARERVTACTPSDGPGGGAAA
Mu-type opioid receptor (Rattus norvegicus), sequence (P33535 whole entry): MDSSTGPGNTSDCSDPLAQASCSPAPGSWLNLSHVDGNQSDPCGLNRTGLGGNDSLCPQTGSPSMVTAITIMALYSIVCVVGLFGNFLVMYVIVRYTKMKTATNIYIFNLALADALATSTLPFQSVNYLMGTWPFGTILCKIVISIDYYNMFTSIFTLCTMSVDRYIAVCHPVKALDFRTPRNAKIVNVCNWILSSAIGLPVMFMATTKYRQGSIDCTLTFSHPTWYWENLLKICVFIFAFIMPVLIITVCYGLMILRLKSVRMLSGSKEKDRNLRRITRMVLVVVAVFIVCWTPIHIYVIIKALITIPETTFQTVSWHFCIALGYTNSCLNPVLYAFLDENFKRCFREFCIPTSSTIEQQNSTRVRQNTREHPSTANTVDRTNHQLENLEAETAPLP
T1 sequence (P33535 whole entry): as above

## C[C@@H](NC(=O)[C@@H](N)Cc1ccc(O)cc1)C(=O)NCC(=O)N(C)[C@@H](Cc1ccccc1)C(=O)NCCO
[1]
  Emax: 119%
[2]
  Emax: 178%

## NC(=O)[C@H](Cc1ccccc1)NC(=O)[C@H](Cc1ccccc1)NC(=O)[C@@H]1CCCN1C(=O)[C@@H](N)Cc1ccc(O)cc1 [ENDOMORPHIN 2]
[3]
  half-life: 0.095 h
[1]
  Emax: 123%
[2]
  Emax: 163%

## Cc1cc(CC(N)C(=O)N[C@@H]2CCCC[C@@H]2C(=O)N[C@@H](Cc2ccccc2)C(=O)N[C@H](C(N)=O)[C@@H](C)c2ccccc2)cc(C)c1O (some centres undefined)
Mu-type opioid receptor [4]
  Ki: 0.00047 µM
[5]
  Ki: 0.142 µM
Rattus norvegicus
  Ratio Ki: 302
Mu-type opioid receptor [6]
  EC50: 0.017 µM
[3]
  half-life: > 20 h
[1]
  Emax: 146%
[2]
  Emax: 159%

## C[C@@H](c1ccccc1)[C@H](NC(=O)[C@H](Cc1c[nH]c2ccccc12)NC(=O)[C@H]1CCCC[C@H]1NC(=O)[C@@H](N)Cc1ccc(O)cc1)C(N)=O
Mu-type opioid receptor [4]
  Ki: 0.0042 µM
[5]
  Ki: 1.44 µM
Rattus norvegicus
  Ratio Ki: 343
Mu-type opioid receptor [6]
  EC50: 0.264 µM
[3]
  half-life: > 20 h
[1]
  Emax: 130%
[2]
  Emax: 162%

## NC(=O)C(Cc1ccc(F)cc1)NC(=O)[C@H](Cc1ccccc1)NC(=O)[C@H]1CCCC[C@H]1NC(=O)[C@@H](N)Cc1ccc(O)cc1 (some centres undefined)
[5]
  Ki: 0.366 µM

## NC(=O)C(Cc1ccc(F)cc1)NC(=O)[C@H](Cc1c[nH]c2ccccc12)NC(=O)[C@H]1CCCC[C@H]1NC(=O)[C@@H](N)Cc1ccc(O)cc1 (some centres undefined)
Mu-type opioid receptor [4]
  Ki: 0.0032 µM
[5]
  Ki: 0.571 µM
Rattus norvegicus
  Ratio Ki: 178
Mu-type opioid receptor [6]
  EC50: 0.38 µM
[3]
  half-life: > 20 h
[1]
  Emax: 125%
[2]
  Emax: 174%

## Cc1cc(CC(N)C(=O)N[C@@H]2CCCC[C@@H]2C(=O)N[C@@H](Cc2c[nH]c3ccccc23)C(=O)N[C@@H](C(N)=O)[C@H](C)c2ccccc2)cc(C)c1O (some centres undefined)
Mu-type opioid receptor [4]
  Ki: 0.00411 µM
[5]
  Ki: 0.287 µM
Rattus norvegicus
  Ratio Ki: 69

## C[C@H](c1ccccc1)[C@@H](NC(=O)[C@H](Cc1c[nH]c2ccccc12)NC(=O)[C@H]1CCCC[C@H]1NC(=O)[C@@H](N)Cc1ccc(O)cc1)C(N)=O
Mu-type opioid receptor [4]
  Ki: 0.0346 µM
[5]
  Ki: 3.36 µM
Rattus norvegicus
  Ratio Ki: 97

## C[C@@H](c1ccccc1)[C@H](NC(=O)[C@H](Cc1ccccc1)NC(=O)[C@H]1CCCC[C@H]1NC(=O)[C@@H](N)Cc1ccc(O)cc1)C(N)=O
[5]
  Ki: 0.661 µM

## Cc1cc(CC(N)C(=O)N[C@@H]2CCCC[C@@H]2C(=O)N[C@@H](Cc2c[nH]c3ccccc23)C(=O)NC(Cc2ccc(F)cc2)C(N)=O)cc(C)c1O (some centres undefined)
Mu-type opioid receptor [4]
  Ki: 0.0111 µM
[5]
  Ki: 2.64 µM
Rattus norvegicus
  Ratio Ki: 237
Mu-type opioid receptor [6]
  EC50: 0.0081 µM
[1]
  Emax: 127%
[2]
  Emax: 163%

## Cc1cc(CC(N)C(=O)N[C@@H]2CCCC[C@@H]2C(=O)N[C@@H](Cc2ccccc2)C(=O)NC(Cc2ccc(F)cc2)C(N)=O)cc(C)c1O (some centres undefined)
[5]
  Ki: 0.096 µM
[3]
  half-life: > 20 h

## NC(=O)C(Cc1ccc(F)cc1)NC(=O)[C@H](Cc1ccccc1)NC(=O)[C@@H]1CCCC[C@@H]1NC(=O)[C@@H](N)Cc1ccc(O)cc1 (some centres undefined)
[5]
  Ki: 0.689 µM

## Cc1cc(CC(N)C(=O)N[C@@H]2CCCC[C@@H]2C(=O)N[C@@H](Cc2ccccc2)C(=O)N[C@@H](C(N)=O)[C@H](C)c2ccccc2)cc(C)c1O (some centres undefined)
Mu-type opioid receptor [4]
  Ki: 0.0097 µM
[5]
  Ki: 0.198 µM
Rattus norvegicus
  Ratio Ki: 20

## C[C@H](c1ccccc1)[C@@H](NC(=O)[C@H](Cc1ccccc1)NC(=O)[C@H]1CCCC[C@H]1NC(=O)[C@@H](N)Cc1ccc(O)cc1)C(N)=O
[5]
  Ki: 1.27 µM

## Cc1cc(CC(N)C(=O)N[C@@H]2CCCC[C@@H]2C(=O)N[C@@H](Cc2c[nH]c3ccccc23)C(=O)N[C@H](C(N)=O)[C@@H](C)c2ccccc2)cc(C)c1O (some centres undefined)
Mu-type opioid receptor [4]
  Ki: 0.00093 µM
[5]
  Ki: 0.123 µM
Rattus norvegicus
  Ratio Ki: 132
Mu-type opioid receptor [6]
  EC50: 0.0221 µM
[1]
  Emax: 145%
[2]
  Emax: 162%

## NC(=O)[C@H](Cc1ccccc1)NC(=O)[C@H](Cc1c[nH]c2ccccc12)NC(=O)[C@@H]1CCCN1C(=O)[C@@H](N)Cc1ccc(O)cc1 [ENDOMORPHIN-1]
[3]
  half-life: 0.105 h
[1]
  Emax: 124%
[2]
  Emax: 149%

## NC(=O)C(Cc1ccc(F)cc1)NC(=O)[C@H](Cc1c[nH]c2ccccc12)NC(=O)[C@@H]1CCCC[C@@H]1NC(=O)[C@@H](N)Cc1ccc(O)cc1 (some centres undefined)
Mu-type opioid receptor [4]
  Ki: 0.143 µM
[5]
  Ki: 7.82 µM
Rattus norvegicus
  Ratio Ki: 54
